Test results as given in paper PMC9292600 (Clinical Pharmacology in Drug Development, 2021).
Like-named read-outs stand apart in the source and are kept apart here.

How the values were obtained:
[1] = format: in vivo, human (healthy adult participants); conditions: for AUC(0-inf) / AUC(0-t) / Cmax / half-life / Tmax: human, plasma, po; for Tmax: median (range)
[2] = Safety and tolerability; format: in vivo, human (healthy adult participants)
In short: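 Healthy adults received single 100-mg oral doses of 4×25-mg tablets, either fasted, after a high-fat meal, or after five evening doses of rabeprazole 20 mg. Safety was monitored by physical examination, laboratory tests, ECG, concomitant medication review, and AE frequency and severity. The safety population comprised all participants receiving ≥1 dose of study medication.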

[3] = cited from earlier work
[4] = both acetate and freebase forms, cited from earlier work
[5] = 100-mg oral solution (test) versus 100-mg tablets (reference)
[6] = 100-mg tablets + high-fat meal (test) versus 100-mg tablets (reference)
[7] = 100-mg tablets + rabeprazole 20-mg (test) versus 100-mg tablets (reference)
[8] = Treatment A: 100-mg tablets, fasted, n = 24
[9] = Treatment B: 100-mg tablets + high-fat meal, n = 23
[10] = Treatment C: 100-mg tablets + rabeprazole 20 mg, n = 23
[11] = Treatment D: 100-mg oral solution, n = 24

C[C@H]1Oc2cc(cnc2N)-c2c(nn(C)c2C#N)CN(C)C(=O)c2ccc(F)cc21 [Lorlatinib, (10R)‐7‐amino‐12‐fluoro‐2,10,16‐trimethyl‐15‐oxo‐10,15,16,17‐tetrahydro‐2H‐8,4‐(metheno)pyrazolo[4,3‐h][2,5,11]‐benzoxadiazacyclotetradecine‐3‐carbonitrile]
Ratio (Test/Reference) of Adjusted Means, AUCinf [1, 5]: 107.9% | Ratio (Test/Reference) of Adjusted Means, AUClast [1, 5]: 107.8% | Ratio (Test/Reference) of Adjusted Means, Cmax [1, 5]: 129.7% | Ratio (Test/Reference) of Adjusted Means, AUCinf [1, 6]: 104.7% | Ratio (Test/Reference) of Adjusted Means, AUClast [1, 6]: 104.6% | Ratio (Test/Reference) of Adjusted Means, Cmax [1, 6]: 90.9% | Ratio (Test/Reference) of Adjusted Means, AUCinf [1, 7]: 100.9% | Ratio (Test/Reference) of Adjusted Means, AUClast [1, 7]: 99.7% | Ratio (Test/Reference) of Adjusted Means, Cmax [1, 7]: 70.7% | Adjusted geometric mean Cmax ([1]; 100-mg tablets, fasted (reference), mixed-effects model): 533.1 ng/mL | Arithmetic mean CL/F ([1]; Treatment A: single oral 100-mg dose, tablets, fasted, n = 24, mean ± SD): 11.8 ± 2.5 L/h | Geometric mean CL/F ([1]; Treatment A: single oral 100-mg dose, tablets, fasted, n = 24, value (geometric %CV)): 11.5 (24) L/h | Arithmetic mean CL/F ([1]; Treatment B: single oral 100-mg dose, tablets + high-fat meal, n = 23, mean ± SD): 11.7 ± 2.8 L/h | Geometric mean CL/F ([1]; Treatment B: single oral 100-mg dose, tablets + high-fat meal, n = 23, value (geometric %CV)): 11.4 (24) L/h | Arithmetic mean CL/F ([1]; Treatment C: single oral 100-mg dose, tablets + rabeprazole 20 mg, fasted, n = 23, mean ± SD): 11.9 ± 2.5 L/h | Geometric mean CL/F ([1]; Treatment C: single oral 100-mg dose, tablets + rabeprazole 20 mg, fasted, n = 23, value (geometric %CV)): 11.6 (24) L/h | Arithmetic mean CL/F ([1]; Treatment D: single oral 100-mg dose, oral solution, fasted, n = 24, mean ± SD): 11.0 ± 2.4 L/h | Geometric mean CL/F ([1]; Treatment D: single oral 100-mg dose, oral solution, fasted, n = 24, value (geometric %CV)): 10.7 (24) L/h | AUC(0-inf) ([1]; 100 mg, Arithmetic mean AUCinf, Treatment A: single oral 100-mg dose, tablets, fasted, n = 24, mean ± SD): 8960 ± 2380 ng·h/mL | AUC(0-inf) ([1]; 100 mg, Arithmetic mean AUCinf, Treatment B: single oral 100-mg dose, tablets + high-fat meal, n = 23, mean ± SD): 9030 ± 2280 ng·h/mL | AUC(0-inf) ([1]; 100 mg, Arithmetic mean AUCinf, Treatment D: single oral 100-mg dose, oral solution, fasted, n = 24, mean ± SD): 9620 ± 2440 ng·h/mL | AUC(0-t) ([1]; 100 mg, Arithmetic mean AUClast, Treatment A: single oral 100-mg dose, tablets, fasted, n = 24, mean ± SD): 8380 ± 1990 ng·h/mL | AUC(0-t) ([1]; 100 mg, Arithmetic mean AUClast, Treatment B: single oral 100-mg dose, tablets + high-fat meal, n = 23, mean ± SD): 8460 ± 1940 ng·h/mL | AUC(0-t) ([1]; 100 mg, Arithmetic mean AUClast, Treatment D: single oral 100-mg dose, oral solution, fasted, n = 24, mean ± SD): 8990 ± 2040 ng·h/mL | Cmax ([1]; 100 mg, Arithmetic mean Cmax, Treatment A: single oral 100-mg dose, tablets, fasted, n = 24, mean ± SD): 559 ± 115 ng/mL | Cmax ([1]; 100 mg, Arithmetic mean Cmax, Treatment D: single oral 100-mg dose, oral solution, fasted, n = 24, mean ± SD): 722 ± 185 ng/mL | half-life ([1]; 100 mg, Arithmetic mean t1/2, Treatment A: single oral 100-mg dose, tablets, fasted, n = 24, mean ± SD): 24.2 ± 5.2 h | half-life ([1]; 100 mg, Arithmetic mean t1/2, Treatment B: single oral 100-mg dose, tablets + high-fat meal, n = 23, mean ± SD): 23.7 ± 6 h | half-life ([1]; 100 mg, Arithmetic mean t1/2, Treatment D: single oral 100-mg dose, oral solution, fasted, n = 24, mean ± SD): 24.1 ± 5.4 h | AUC(0-inf) ([1]; 100 mg, Geometric mean AUCinf, Treatment A: single oral 100-mg dose, tablets, fasted, n = 24, value (geometric %CV)): 8710 ng·h/mL | AUC(0-inf) ([1]; 100 mg, Geometric mean AUCinf, Treatment B: single oral 100-mg dose, tablets + high-fat meal, n = 23, value (geometric %CV)): 8780 ng·h/mL | AUC(0-inf) ([1]; 100 mg, Geometric mean AUCinf, Treatment D: single oral 100-mg dose, oral solution, fasted, n = 24, value (geometric %CV)): 9360 ng·h/mL | AUC(0-t) ([1]; 100 mg, Geometric mean AUClast, Treatment B: single oral 100-mg dose, tablets + high-fat meal, n = 23, value (geometric %CV)): 8260 ng·h/mL | AUC(0-t) ([1]; 100 mg, Geometric mean AUClast, Treatment D: single oral 100-mg dose, oral solution, fasted, n = 24, value (geometric %CV)): 8790 ng·h/mL | Cmax ([1]; 100 mg, Geometric mean Cmax, Treatment A: single oral 100-mg dose, tablets, fasted, n = 24, value (geometric %CV)): 548 ng/mL | Cmax ([1]; 100 mg, Geometric mean Cmax, Treatment B: single oral 100-mg dose, tablets + high-fat meal, n = 23, value (geometric %CV)): 489 ng/mL | Cmax ([1]; 100 mg, Geometric mean Cmax, Treatment D: single oral 100-mg dose, oral solution, fasted, n = 24, value (geometric %CV)): 705 ng/mL | Tmax ([1]; 100 mg, Treatment B: single oral 100-mg dose, tablets + high-fat meal, n = 23): 2 h | Tmax ([1]; 100 mg, Treatment D: single oral 100-mg dose, oral solution, fasted, n = 24): 1 h | AUC(0-inf) ([1]; Arithmetic mean AUCinf, Treatment C: single oral 100-mg dose, tablets + rabeprazole 20 mg, fasted, n = 23, mean ± SD): 8880 ± 2430 ng·h/mL | AUC(0-t) ([1]; Arithmetic mean AUClast, Treatment C: single oral 100-mg dose, tablets + rabeprazole 20 mg, fasted, n = 23, mean ± SD): 8190 ± 1930 ng·h/mL | Cmax ([1]; Arithmetic mean Cmax, Treatment C: single oral 100-mg dose, tablets + rabeprazole 20 mg, fasted, n = 23, mean ± SD): 398 ± 114 ng/mL | AUC(0-inf) ([1]; Geometric mean AUCinf, Treatment C: single oral 100-mg dose, tablets + rabeprazole 20 mg, fasted, n = 23, value (geometric %CV)): 8630 ng·h/mL | AUC(0-t) ([1]; Geometric mean AUClast, Treatment C: single oral 100-mg dose, tablets + rabeprazole 20 mg, fasted, n = 23, value (geometric %CV)): 8010 ng·h/mL | Cmax ([1]; Geometric mean Cmax, Treatment C: single oral 100-mg dose, tablets + rabeprazole 20 mg, fasted, n = 23, value (geometric %CV)): 383 ng/mL | Tmax ([1]; Treatment C: single oral 100-mg dose, tablets + rabeprazole 20 mg, fasted, n = 23): 2 h | Higher Cmax with the oral solution than with the tablet formulation ([1]; single 100-mg oral dose, fasted): ~30% | Participants with any serious treatment-related AE [2, 8]: 0 n (%) | Participants with any treatment-emergent AE [2, 8]: 19 (79) n (%) | Participants with any treatment-related AE [2, 8]: 19 (79) n (%) | Treatment-related AE: Acne [2, 8]: 4 (17) n (%) | Treatment-related AE: Diarrhea [2, 8]: 3 (13) n (%) | Treatment-related AE: First-degree AV block [2, 8]: 5 (21) n (%) | Treatment-related AE: Headache [2, 8]: 7 (29) n (%) | Participants with any serious treatment-related AE [2, 9]: 0 n (%) | Participants with any treatment-emergent AE [2, 9]: 15 (65) n (%) | Participants with any treatment-related AE [2, 9]: 15 (65) n (%) | Treatment-related AE: Acne [2, 9]: 2 (9) n (%) | Treatment-related AE: Diarrhea [2, 9]: 1 (4) n (%) | Treatment-related AE: First-degree AV block [2, 9]: 2 (9) n (%) | Treatment-related AE: Headache [2, 9]: 4 (17) n (%) | Participants with any serious treatment-related AE [2, 10]: 0 n (%) | Participants with any treatment-emergent AE [2, 10]: 19 (83) n (%) | Participants with any treatment-related AE [2, 10]: 19 (83) n (%) | Treatment-related AE: Acne [2, 10]: 2 (9) n (%) | Treatment-related AE: Diarrhea [2, 10]: 2 (9) n (%) | Treatment-related AE: First-degree AV block [2, 10]: 4 (17) n (%) | Treatment-related AE: Headache [2, 10]: 7 (30) n (%) | Participants with any serious treatment-related AE [2, 11]: 0 n (%) | Participants with any treatment-emergent AE [2, 11]: 16 (67) n (%) | Participants with any treatment-related AE [2, 11]: 16 (67) n (%) | Treatment-related AE: Acne [2, 11]: 4 (17) n (%) | Treatment-related AE: Diarrhea [2, 11]: 2 (8) n (%) | Treatment-related AE: First-degree AV block [2, 11]: 3 (13) n (%) | Treatment-related AE: Headache [2, 11]: 6 (25) n (%) | Deaths during the study ([2]; all treatment periods): no deaths | Participants with serious or severe treatment-related AEs ([2]; all treatment periods): No participants | AEs mild in severity (of all AEs) ([2]; all treatment periods, remainder moderate): 119 of 135 | Geometric mean maximum plasma concentration (Cmax) ([3]; 100 mg/100 μCi [14C]lorlatinib): about 600 ng/mL | Renal clearance ([3]; 100 mg/100 μCi [14C]lorlatinib): 1.6 mL/min | Urinary excretion of unchanged lorlatinib ([3]; 100 mg/100 μCi [14C]lorlatinib): ~0.7% | Mean terminal plasma elimination half-life (t1/2) ([3]; human ADME studies): about 20 hours | Aqueous solubility ([4]; pH 7.7): 100 µg/mL | Aqueous solubility ([4]; pH <2): > 10000 µg/mL
